Laboratory results reported in ChEMBL document CHEMBL4689842, “EUbOPEN Chemogenomics Library wave 1” (2021).

System: Fibroblast
Experiment: Multiplex assay against human fibroblast
Type: toxicity, cell-based
Procedure, shortened: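 Cells were classed with CellPathfinder machine-learning gating, first as Hoechst high-intensity objects or normal cells, then (normal cells) as healthy, pyknosed or fragmented nuclei, and finally (pyknosed cells) as mitotic or apoptotic. Staining of live cells at seeding used Hoechst33342, BioTracker Green Microtubule Cytoskeleton Dye, MitoTracker Red and Annexin V Alexa Fluor 680, with imaging on a CQ1 microscope at 37°C and 5% CO2 after compound addition. Tubulin, mitochondrial-mass and membrane-permeability phenotypes are per cents of healthy-nucleus cells.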

[1] = 12 h, 1 µM, compound concentration 1 uM, replicate 1
[2] = 12 h, 1 µM, compound concentration 1 uM, replicate 2
[3] = 12 h, 10 µM, compound concentration 10 uM, replicate 1
[4] = 12 h, 10 µM, compound concentration 10 uM, replicate 2
[5] = 24 h, 1 µM, compound concentration 1 uM, replicate 1
[6] = 24 h, 1 µM, compound concentration 1 uM, replicate 2
[7] = 24 h, 10 µM, compound concentration 10 uM, replicate 1
[8] = 24 h, 10 µM, compound concentration 10 uM, replicate 2
[9] = 48 h, 1 µM, compound concentration 1 uM, replicate 1
[10] = 48 h, 1 µM, compound concentration 1 uM, replicate 2
[11] = 48 h, 10 µM, compound concentration 10 uM, replicate 1
[12] = 48 h, 10 µM, compound concentration 10 uM, replicate 2

## CN1CCN(c2ccc(OC(F)(F)F)c(Nc3ncc4c(n3)-c3c(c(C(N)=O)nn3CCO)CC4)c2)CC1 [ONVANSERTIB]
[1]
  Population Apoptotic (%): 63%
  Population Fragmented Nuclei (%): 23%
  Population Healthy Nuclei (%): 35%
  Population Hoechst High Intensity Objects (%): 19%
  Population Membrane Permeable-Phenotype (%): 29%
  Population Mitochondria Different-Phenotype (%): 10%
  Population Mitotic Cells (%): 36%
  Population Normal (%): 80%
  Population Pyknosed Nuclei (%): 40%
  Population Tubulin-Different-Phenotype (%): 41%
  Total Cell Count: 168
[2]
  Population Apoptotic (%): 25%
  Population Fragmented Nuclei (%): 11%
  Population Healthy Nuclei (%): 80%
  Population Hoechst High Intensity Objects (%): 14%
  Population Membrane Permeable-Phenotype (%): 0%
  Population Mitochondria Different-Phenotype (%): 14%
  Population Mitotic Cells (%): 75%
  Population Normal (%): 85%
  Population Pyknosed Nuclei (%): 7%
  Population Tubulin-Different-Phenotype (%): 16%
  Total Cell Count: 66
[3]
  Population Apoptotic (%): 68%
  Population Fragmented Nuclei (%): 34%
  Population Healthy Nuclei (%): 36%
  Population Hoechst High Intensity Objects (%): 15%
  Population Membrane Permeable-Phenotype (%): 3%
  Population Mitochondria Different-Phenotype (%): 9%
  Population Mitotic Cells (%): 32%
  Population Normal (%): 84%
  Population Pyknosed Nuclei (%): 29%
  Population Tubulin-Different-Phenotype (%): 64%
[4]
  Population Apoptotic (%): 40%
  Population Fragmented Nuclei (%): 9%
  Population Healthy Nuclei (%): 78%
  Population Hoechst High Intensity Objects (%): 19%
  Population Membrane Permeable-Phenotype (%): 0%
  Population Mitochondria Different-Phenotype (%): 84%
  Population Mitotic Cells (%): 60%
  Population Normal (%): 80%
  Population Pyknosed Nuclei (%): 12%
  Population Tubulin-Different-Phenotype (%): 78%
  Total Cell Count: 61
[5]
  Population Apoptotic (%): 53%
  Population Fragmented Nuclei (%): 25%
  Population Healthy Nuclei (%): 41%
  Population Hoechst High Intensity Objects (%): 24%
  Population Membrane Permeable-Phenotype (%): 25%
  Population Mitochondria Different-Phenotype (%): 7%
  Population Mitotic Cells (%): 46%
  Population Normal (%): 75%
  Population Pyknosed Nuclei (%): 33%
  Population Tubulin-Different-Phenotype (%): 61%
  Total Cell Count: 165
[6]
  Population Apoptotic (%): 57%
  Population Fragmented Nuclei (%): 21%
  Population Healthy Nuclei (%): 65%
  Population Hoechst High Intensity Objects (%): 5%
  Population Membrane Permeable-Phenotype (%): 5%
  Population Mitochondria Different-Phenotype (%): 32%
  Population Mitotic Cells (%): 42%
  Population Normal (%): 94%
  Population Pyknosed Nuclei (%): 13%
  Population Tubulin-Different-Phenotype (%): 11%
  Total Cell Count: 73
[7]
  Population Apoptotic (%): 58%
  Population Fragmented Nuclei (%): 39%
  Population Healthy Nuclei (%): 37%
  Population Hoechst High Intensity Objects (%): 18%
  Population Membrane Permeable-Phenotype (%): 28%
  Population Mitochondria Different-Phenotype (%): 0%
  Population Mitotic Cells (%): 41%
  Population Normal (%): 81%
  Population Pyknosed Nuclei (%): 23%
  Population Tubulin-Different-Phenotype (%): 66%
  Total Cell Count: 127
[8]
  Population Apoptotic (%): 40%
  Population Fragmented Nuclei (%): 11%
  Population Healthy Nuclei (%): 77%
  Population Hoechst High Intensity Objects (%): 16%
  Population Membrane Permeable-Phenotype (%): 5%
  Population Mitochondria Different-Phenotype (%): 82%
  Population Mitotic Cells (%): 60%
  Population Normal (%): 83%
  Population Pyknosed Nuclei (%): 11%
  Population Tubulin-Different-Phenotype (%): 55%
  Total Cell Count: 55
[9]
  Population Apoptotic (%): 53%
  Population Fragmented Nuclei (%): 38%
  Population Healthy Nuclei (%): 37%
  Population Hoechst High Intensity Objects (%): 21%
  Population Membrane Permeable-Phenotype (%): 25%
  Population Mitochondria Different-Phenotype (%): 6%
  Population Mitotic Cells (%): 46%
  Population Normal (%): 78%
  Population Pyknosed Nuclei (%): 24%
  Population Tubulin-Different-Phenotype (%): 65%
  Total Cell Count: 146
[10]
  Population Apoptotic (%): 40%
  Population Fragmented Nuclei (%): 25%
  Population Healthy Nuclei (%): 68%
  Population Hoechst High Intensity Objects (%): 17%
  Population Membrane Permeable-Phenotype (%): 13%
  Population Mitochondria Different-Phenotype (%): 1%
  Population Mitotic Cells (%): 60%
  Population Normal (%): 82%
  Population Pyknosed Nuclei (%): 5%
  Population Tubulin-Different-Phenotype (%): 23%
[11]
  Population Apoptotic (%): 50%
  Population Fragmented Nuclei (%): 46%
  Population Healthy Nuclei (%): 40%
  Population Hoechst High Intensity Objects (%): 23%
  Population Membrane Permeable-Phenotype (%): 19%
  Population Mitochondria Different-Phenotype (%): 9%
  Population Mitotic Cells (%): 50%
  Population Normal (%): 76%
  Population Pyknosed Nuclei (%): 13%
  Population Tubulin-Different-Phenotype (%): 69%
  Total Cell Count: 136
[12]
  Population Fragmented Nuclei (%): 37%
  Population Healthy Nuclei (%): 58%
  Population Hoechst High Intensity Objects (%): 20%
  Population Membrane Permeable-Phenotype (%): 7%
  Population Mitochondria Different-Phenotype (%): 4%
  Population Normal (%): 79%
  Population Pyknosed Nuclei (%): 4%
  Population Tubulin-Different-Phenotype (%): 73%
  Total Cell Count: 241
